Measurements as given in ChEMBL document CHEMBL4261527, “Benzylsulfanyl benzo-heterocycle amides and hydrazones as new agents against drug-susceptible and resistant Mycobacterium tuberculosis” (Medchemcomm, 2017).
In brackets after ≈: the same amount, converted by molar mass. Activity calls are given as the source filed them. The rule behind the calls is not given here.

Legend:
[1] = system: Mycobacterium tuberculosis; assay: Antimycobacterial activity against ethionamide-resistant Mycobacterium tuberculosis ATCC 35830 by resazurin dye based fluorimetric method; assay type: functional
[2] = system: Mycobacterium tuberculosis; assay: Antimycobacterial activity against ethambutol-resistant Mycobacterium tuberculosis ATCC 35837 by resazurin dye based fluorimetric method; assay type: functional
[3] = system: Mycobacterium tuberculosis; assay: Antimycobacterial activity against streptomycin-resistant Mycobacterium tuberculosis ATCC 35820 by resazurin dye based fluorimetric method; assay type: functional
[4] = system: Mycobacterium tuberculosis; assay: Antimycobacterial activity against rifampicin-resistant Mycobacterium tuberculosis H37Rv by resazurin dye based fluorimetric method; assay type: functional
[5] = system: Mycobacterium tuberculosis; assay: Antimycobacterial activity against kanamycin-resistant Mycobacterium tuberculosis ATCC 35827 by resazurin dye based fluorimetric method; assay type: functional
[6] = system: Mycobacterium tuberculosis; assay: Antimycobacterial activity against multidrug-resistant Mycobacterium tuberculosis clinical isolate; assay type: functional
Summary of the method: (§1)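 Clinical isolates coded 960 (drug-susceptible), 330 (MDR) and 431 (XDR); MIC reported in μM.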

[7] = system: Mycobacterium tuberculosis; assay: Antimycobacterial activity against extensively drug-resistant Mycobacterium tuberculosis clinical isolate; assay type: functional; summary of the method: as §1
[8] = system: Mycobacterium tuberculosis; assay: Potency index, ratio of isoniazid MIC to test compound MIC for extensively drug-resistant Mycobacterium tuberculosis clinical isolate; assay type: functional
[9] = system: Mycobacterium tuberculosis; assay: Antitubercular activity against Mycobacterium tuberculosis H37Ra harboring pTYOK infected in Balb/c mouse assessed as bacterial growth inhibition at 3.1 mg/kg qd measured at 2 days interval for 6 days by luminometric method; assay type: functional, organism-based
Summary of the method: (§2)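 Mice infected with marker-free autoluminescent Mtb H37Ra and dosed once daily for 6 consecutive days; vehicle CMC-Na. Read-out is the luminescence ratio RLU on day n over RLU on day 0, plotted against days after the first treatment.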

[10] = system: Mycobacterium tuberculosis; assay: Potency index, ratio of ftivazide MIC to test compound MIC for extensively drug-resistant Mycobacterium tuberculosis clinical isolate; assay type: functional
[11] = system: Mycobacterium tuberculosis; assay: Antitubercular activity against Mycobacterium tuberculosis H37Ra harboring pTYOK infected in Balb/c mouse assessed as bacterial growth inhibition at 10 mg/kg qd measured at 2 days interval for 6 days by luminometric method; assay type: functional, organism-based; summary of the method: as §2

O=C(N/N=C/c1ccc(CSc2nc3ccccc3[nH]2)cc1)c1ccncc1
MIC [1]: 1.25 µg/mL (≈ 3.23 µM) | MIC [2]: 0.156 µg/mL (≈ 0.403 µM) | MIC [3]: 0.156 µg/mL (≈ 0.403 µM) | MIC [4]: 0.312 µg/mL (≈ 0.805 µM) | MIC [5]: 0.156 µg/mL (≈ 0.403 µM) | MIC [6]: 6.4 µM (≈ 2.48 µg/mL) | MIC [7]: > 12.8 µM

NNC(=O)c1ccncc1 [ISONIAZID]
MIC [6]: 8 µM (≈ 1.1 µg/mL) | MIC [7]: 64 µM (≈ 8.78 µg/mL)

COc1cc(/C=N/NC(=O)c2ccncc2)ccc1O [FTIVAZIDE]
MIC [1]: 1.25 µg/mL (≈ 4.61 µM) | MIC [2]: 0.312 µg/mL (≈ 1.15 µM) | MIC [3]: 0.312 µg/mL (≈ 1.15 µM) | MIC [4]: 0.312 µg/mL (≈ 1.15 µM) | MIC [5]: 0.156 µg/mL (≈ 0.575 µM) | MIC [6]: 16 µM (≈ 4.34 µg/mL) | MIC [7]: 32 µM (≈ 8.68 µg/mL)

O=C(N/N=C/c1ccc(CSc2nc3ccccc3o2)cc1)c1ccncc1
MIC [1]: 1.25 µg/mL (≈ 3.22 µM) | Ratio [8]: 20 | MIC [2]: 0.156 µg/mL (≈ 0.402 µM) | growth inhibition (GI) [9]: Active | MIC [3]: 0.156 µg/mL (≈ 0.402 µM) | MIC [4]: 0.312 µg/mL (≈ 0.803 µM) | MIC [5]: 0.156 µg/mL (≈ 0.402 µM) | MIC [6]: 6.4 µM (≈ 2.49 µg/mL) | MIC [7]: 3.2 µM (≈ 1.24 µg/mL) | Ratio [10]: 10

O=C(N/N=C/c1ccc(CSc2nc3ccccc3s2)cc1)c1ccncc1
MIC [1]: 1.25 µg/mL (≈ 3.09 µM) | MIC [2]: 0.312 µg/mL (≈ 0.771 µM) | MIC [3]: 0.312 µg/mL (≈ 0.771 µM) | MIC [4]: 0.625 µg/mL (≈ 1.55 µM) | MIC [5]: 0.312 µg/mL (≈ 0.771 µM) | MIC [6]: 6.4 µM (≈ 2.59 µg/mL) | MIC [7]: > 12.8 µM

O=C(NCc1ccc(CSc2nc3ccccc3o2)cc1)c1ccncc1
MIC [6]: 2 µM (≈ 0.751 µg/mL) | MIC [7]: 16 µM (≈ 6.01 µg/mL)

CO[C@H]1/C=C/O[C@@]2(C)Oc3c(C)c(O)c4c(O)c(c(/C=N/N5CCN(C)CC5)c(O)c4c3C2=O)NC(=O)/C(C)=C\C=C\[C@H](C)[C@H](O)[C@@H](C)[C@@H](O)[C@@H](C)[C@H](OC(C)=O)[C@@H]1C [RIFAMPIN]
growth inhibition (GI) [11]: Active | MIC [6]: > 19 µM | MIC [7]: > 19 µM
